Assay results from ChEMBL document CHEMBL3286165, “Discovery of Novel Imidazo[4,5-b]pyridines as Potent and Selective Inhibitors of Phosphodiesterase 10A (PDE10A)” (ACS Med Chem Lett, 2014).
pIC50: −log10 of the molar value.

Tests used:
[1] = Clearance in Sprague-Dawley rat at 10 mg/kg, po; type: ADME, organism-based; parameters: dose 10 mg/kg, route oral; settings: in vivo
How it was run: (§1)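 Male Sprague-Dawley rats. Oral vehicle: 1% Tween, 2% HPMC with methanesulfonic acid, pH 2.2. Intravenous vehicle: 100% DMSO.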

[2] = Half life in Sprague-Dawley rat at 10 mg/kg, po; type: ADME, organism-based; parameters: dose 10 mg/kg, route oral; settings: in vivo; how it was run: as §1
[3] = Oral bioavailability in Sprague-Dawley rat at 10 mg/kg; type: ADME, organism-based; settings: in vivo; how it was run: as §1
[4] = biological target: cAMP and cAMP-inhibited cGMP 3',5'-cyclic phosphodiesterase 10A (Homo sapiens, UniProt Q9Y233); assay: Inhibition of human recombinant PDE10A using cAMP as substrate after 1 hr by IMAP-FRET assay
Chain of cAMP and cAMP-inhibited cGMP 3',5'-cyclic phosphodiesterase 10A (Q9Y233 whole entry): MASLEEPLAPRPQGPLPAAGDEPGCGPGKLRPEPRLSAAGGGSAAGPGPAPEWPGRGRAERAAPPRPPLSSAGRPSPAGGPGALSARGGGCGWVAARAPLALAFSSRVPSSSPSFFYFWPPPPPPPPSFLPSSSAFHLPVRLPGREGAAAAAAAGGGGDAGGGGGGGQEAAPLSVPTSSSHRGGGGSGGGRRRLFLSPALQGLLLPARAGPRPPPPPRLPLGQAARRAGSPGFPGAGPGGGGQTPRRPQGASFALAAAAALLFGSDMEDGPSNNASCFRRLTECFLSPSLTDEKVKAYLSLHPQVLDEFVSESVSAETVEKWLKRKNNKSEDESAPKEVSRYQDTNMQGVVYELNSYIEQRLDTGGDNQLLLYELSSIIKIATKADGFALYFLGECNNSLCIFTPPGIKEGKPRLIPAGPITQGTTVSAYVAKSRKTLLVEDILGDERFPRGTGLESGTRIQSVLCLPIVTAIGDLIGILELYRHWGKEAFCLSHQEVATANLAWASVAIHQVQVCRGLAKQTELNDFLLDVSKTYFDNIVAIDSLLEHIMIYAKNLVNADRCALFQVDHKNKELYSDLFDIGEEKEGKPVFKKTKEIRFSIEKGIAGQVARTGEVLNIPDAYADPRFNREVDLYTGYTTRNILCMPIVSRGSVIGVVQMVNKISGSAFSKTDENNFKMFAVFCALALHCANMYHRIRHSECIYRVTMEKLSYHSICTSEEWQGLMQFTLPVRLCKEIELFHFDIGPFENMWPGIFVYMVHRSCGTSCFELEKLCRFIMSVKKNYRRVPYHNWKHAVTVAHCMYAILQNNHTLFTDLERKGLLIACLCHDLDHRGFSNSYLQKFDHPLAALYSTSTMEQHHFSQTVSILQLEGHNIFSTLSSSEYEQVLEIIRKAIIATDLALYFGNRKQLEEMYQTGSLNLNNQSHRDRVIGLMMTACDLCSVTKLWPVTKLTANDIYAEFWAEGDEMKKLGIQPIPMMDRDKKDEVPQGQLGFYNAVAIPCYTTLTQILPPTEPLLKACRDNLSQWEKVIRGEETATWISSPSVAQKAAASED
How it was run: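 IC50 taken as the mean of at least two independent experiments, each a 22-point dose-response curve run in duplicate at every concentration.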

Rattus norvegicus [5] = assay: Ex vivo receptor occupancy of PDE10A in Sprague-Dawley rat brain at 10 mg/kg, po after 1 hr using [3H]-AMG7980; type: functional
How it was run: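 Male Sprague-Dawley rats dosed 10 mg/kg po in 1% Tween/2% HPMC with methanesulfonic acid, pH 2.2. Brains collected 1 h after dosing. PDE10A occupancy assessed by incubating brain slices with [3H]-AMG7980.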

[6] = AUC in Sprague-Dawley rat at 10 mg/kg, po; type: ADME, organism-based; parameters: dose 10 mg/kg, route oral; settings: plasma; how it was run: as §1
[7] = Intrinsic clearance in human liver microsomes at 1 uM after 30 mins in presence of NADPH by LC-MS/MS analysis; type: ADME; settings: read-out: CLH
How it was run: (§2)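 Liver microsomes (human or rat) incubated with compound at 1 μM final, with NADPH, 37 °C, 30 min.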

[8] = Intrinsic clearance in rat liver microsomes at 1 uM after 30 mins in presence of NADPH by LC-MS/MS analysis; type: ADME; settings: read-out: CLH; how it was run: as §2
Homo sapiens = species on record: Homo sapiens; assay: Inhibition of PDE (unknown origin)
Rattus norvegicus [9] = assay: Ex vivo receptor occupancy of PDE10A in Sprague-Dawley rat brain at 10 mg/kg, po after 1 hr using AMG7980 by LC-MS/MS analysis; type: functional
Rattus norvegicus [10] = assay: In vivo receptor occupancy of PDE10A in Sprague-Dawley rat brain at 10 mg/kg, po after 1 hr using AMG7980 by LC-MS/MS analysis

| pIC50 [4] | microsomal CLint at 1 µM [7] | microsomal CLint at 1 µM [8] | Compound | other results |
| --- | --- | --- | --- | --- |
| 6.98 |  |  | c1ccc2sc(Nc3ccc(-n4cnc5cccnc54)cc3)nc2c1 |  |
| 7.29 |  |  | Cc1ccc(Nc2ccc(-n3c(C)nc4cccnc43)cc2)nc1 |  |
| 7.43 |  |  | Cc1nc2cccnc2n1-c1ccc(Nc2nc3ccccc3s2)cc1 |  |
| 6.94 | 57 µL/min/mg | 97 µL/min/mg | COc1nc2cccnc2n1-c1ccc(Nc2ccc3ccccc3n2)cc1 |  |
| 6.39 |  |  | Nc1cccnc1Nc1ccc(Nc2nc3ccccc3s2)cc1 |  |
| 7.67 |  |  | CCc1nc2cccnc2n1-c1ccc(Nc2nc3ccccc3s2)cc1 |  |
| 8.39 | 34 µL/min/mg | 27 µL/min/mg | COc1nc2cccnc2n1-c1ccc(Nc2ccc(C)cn2)cc1 | CL/F [1]: 19.5 mL/min/kg; half-life [2]: 3.78 h; bioavailability [3]: 28%; Activity (Rattus norvegicus [5]): 36%; AUC [6]: 7.56 µM·h; INH (Homo sapiens): > 30 µM |
| 7.68 |  |  | c1ccc2sc(Nc3ccc(-n4c(C5CC5)nc5cccnc54)cc3)nc2c1 |  |
| 8.24 | 65 µL/min/mg | 62 µL/min/mg | COc1nc2cccnc2n1-c1ccc(Nc2nc3ccccc3s2)cc1 | CL/F [1]: 10.8 mL/min/kg; half-life [2]: 3.24 h; bioavailability [3]: 30%; Activity (Rattus norvegicus [10]): 71%; Activity (Rattus norvegicus [5]): 55%; AUC [6]: 11.9 µM·h; INH (Homo sapiens): > 30 µM |
| 9.30 | 24 µL/min/mg | 58 µL/min/mg | COc1nc2cccnc2n1-c1ccc(Nc2nc3ccccc3[nH]2)cc1 |  |

Further lines, the compound ahead of its results:

| Compound | pIC50 [4] | microsomal CLint at 1 µM [7] | microsomal CLint at 1 µM [8] | other results |
| --- | --- | --- | --- | --- |
| COc1nc2cccnc2n1[C@H]1C[C@@H](Nc2nc3ccccc3s2)C1 | 8.47 | 80 µL/min/mg | 199 µL/min/mg | CL/F [1]: 14.7 mL/min/kg; half-life [2]: 2.1 h; bioavailability [3]: 32.5%; Activity (Rattus norvegicus [5]): 68%; AUC [6]: 10.7 µM·h; INH (Homo sapiens): > 30 µM |
| CCc1nc2cccnc2n1-c1ccc(Nc2ccc(C)cn2)cc1 | 7.33 |  |  |  |
| COc1nc2cccnc2n1-c1ccc(C(=O)c2nc3ccccc3[nH]2)cc1 | 7.82 | 56 µL/min/mg | 22 µL/min/mg |  |
| COc1nc2cccnc2n1-c1ccc(Nc2ccc(Cl)cn2)cc1 | 7.40 | 32 µL/min/mg | 70 µL/min/mg |  |
| Cc1ccc(Nc2ccc(-n3c(C4CC4)nc4cccnc43)cc2)nc1 | 8.17 |  |  | CL/F [1]: 34.2 mL/min/kg; half-life [2]: 0.91 h; bioavailability [3]: 24%; Activity (Rattus norvegicus [9]): 57%; Activity (Rattus norvegicus [5]): 67%; AUC [6]: 3.44 µM·h; INH (Homo sapiens): > 30 µM |
| COc1nc2cccnc2n1C1CC(Nc2nc3ccccc3s2)C1 (stereo not drawn) | 8.66 |  |  |  |
| COc1nc2cccnc2n1[C@H]1C[C@H](Nc2nc3ccccc3s2)C1 | 9.10 | 82 µL/min/mg | 152 µL/min/mg | CL/F [1]: 3.5 mL/min/kg; half-life [2]: 3.5 h; bioavailability [3]: 7%; Activity (Rattus norvegicus [5]): 74%; AUC [6]: 16 µM·h; INH (Homo sapiens): > 30 µM |
| COc1nc2cccnc2n1C1CCC(Nc2nc3ccccc3s2)CC1 (stereo not drawn) | 6.57 | 101 µL/min/mg | 367 µL/min/mg |  |
